Assay results: the array DNA melting data of Ke et al. (doi:10.1101/2024.01.08.574731)

Key:
[1] = folding enthalpy; higher = less favourable; fluorescence melt of hairpins on a sequencing array, two-state fit; conditions: sodium 0.088 M
Summary of the method: (§1)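 Hairpins were imaged by Cy3 fluorescence on a sequenced MiSeq flow cell with annealed Cy3 and quencher oligos, in 50 mM Na-HEPES pH 8.0, 25 mM NaCl, in 2.5 °C steps up to 60 °C. Bootstrapped two-state fits of normalised signals gave melting temperature and folding enthalpy. Four replicates were combined by inverse variance, and fitted temperatures were raised by 9.35 °C to match UV melts.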

[2] = melting temperature; fluorescence melt of hairpins on a sequencing array, two-state fit, raised by 9.35 °C to match UV melts; conditions: sodium 0.088 M
Summary of the method: as §1

Row | Sequence | folding enthalpy [1] | Tm [2]
1 | GCCCCGGGAAACCGGGAC (.(((((....))))).) | -12.2 kcal/mol | 53.7 °C
2 | GAAGAGGAAACTCTTC ((((((....)))))) | -34.2 kcal/mol | 48.3 °C
3 | GCGGCCGCCCGC ((((....)))) | -17.1 kcal/mol | 63.2 °C
4 | GTGGGCCGAAAGGCCAC (((.(((....)))))) | -10.7 kcal/mol | 64.9 °C
5 | GCACGAGGAAACTCGCAC (..((((....))))..) | -8.67 kcal/mol | 25.5 °C
6 | GTTCCCGAAAGGGTCAAC ((((((....)))..))) | -9.41 kcal/mol | 26.9 °C
7 | GGTCCCGAAAGGGAACC ((((((....))).))) | -18.5 kcal/mol | 60.5 °C
8 | GATCCCCTAGGGATC ((((((...)))))) | -38.4 kcal/mol | 64.4 °C
9 | GCGATGCGAAAGCTGCGC (((..((....))..))) | -22.7 kcal/mol | 64.2 °C
10 | GTCGACGAAAGTCAGGAC ((((((....)))..))) | -17.6 kcal/mol | 41.7 °C
11 | GATCACAATGTGATC ((((((...)))))) | -36.8 kcal/mol | 55.6 °C
12 | GCCCGGCGAAAGCCAAGC ((..(((....)))..)) | -10.7 kcal/mol | 35.7 °C
13 | GGTGCAACGAAAGTTACC (((..(((....)))))) | -13.1 kcal/mol | 27.7 °C
14 | GTCTTCGAAAGAATAGAC ((((((....)))..))) | -19.5 kcal/mol | 30.7 °C
15 | GTAGCGCGAAAGCGATAC (((.(((....))).))) | -24.1 kcal/mol | 68 °C
16 | GTCTACTCGAAAGAGGAC (((..(((....)))))) | -14.4 kcal/mol | 32.1 °C
17 | GTTACGGAAACGTAAC ((((((....)))))) | -38.1 kcal/mol | 56.8 °C
18 | GATCCATTGGTGGATC ((((((....)))))) | -44.4 kcal/mol | 53 °C
19 | GATCTTGGTTAAGATC ((((((....)))))) | -30.5 kcal/mol | 43.7 °C
20 | GGCTACGAAAGTACGCC ((((((....))).))) | -33.4 kcal/mol | 53.5 °C
21 | GGCATGGAAACATGCC ((((((....)))))) | -34.9 kcal/mol | 67.3 °C
22 | GGAATTGGAAACAACTCC (((.(((....))).))) | -22.2 kcal/mol | 30.3 °C
23 | GCTACGCGAAAGCGTCGC ((.((((....)))).)) | -19.3 kcal/mol | 57.7 °C

Row | Sequence | folding enthalpy [1] | Tm [2]
24 | GCAAACCGAAAGGTTGC (((.(((....)))))) | -29.1 kcal/mol | 57.2 °C
25 | GGAACTGGAAACAATTCC ((((.((....)).)))) | -13.1 kcal/mol | 28.4 °C
26 | GTAAAGGGAAACCCTTAC ((((.((....)).)))) | -22.2 kcal/mol | 32.8 °C
27 | GGTCAGGGAAACCCGACC ((((.((....)).)))) | -32.6 kcal/mol | 50.2 °C
28 | GACGGAGGAAACTTCGTC ((((.((....)).)))) | -42.1 kcal/mol | 49.6 °C
29 | GGGCTTGGAAACAAGCTC (.(((((....))))).) | -31.2 kcal/mol | 54.9 °C
30 | GAGACCCGAAAGGGACTC (((.(((....))).))) | -32.4 kcal/mol | 57.6 °C
31 | GTAAACCGAAAGGTCTAC (((.(((....))).))) | -19.2 kcal/mol | 35.6 °C
32 | GTACCGGGAAACTGGTGC (.(((.(....).))).) | -25.9 kcal/mol | 42.4 °C
33 | GCACACGAAAGTGCTGC ((((((....))).))) | -34 kcal/mol | 54.7 °C
34 | GCGACATCTCGC ((((....)))) | -24.2 kcal/mol | 46.5 °C
35 | GCATATTCGAAAGAATGC (((..(((....)))))) | -18.7 kcal/mol | 34 °C
36 | GAACGTGGAAACACGTCC (.(((((....))))).) | -13.6 kcal/mol | 41.3 °C
37 | GTTAACGGAAACGTTGAC ((.((((....)))).)) | -26.9 kcal/mol | 46.3 °C
38 | GTGTTGGGAAACCAACGC (.(((((....))))).) | -32.8 kcal/mol | 54.2 °C
39 | GGGTTGGGAAACCAGCTC (.(.(((....))).).) | -18.6 kcal/mol | 36.1 °C
40 | GATCATATCCATGATC ((((((....)))))) | -35.8 kcal/mol | 47.4 °C
41 | TGAGAGAAATCTCA (((((....))))) | -9.57 kcal/mol | 28.2 °C
42 | GCGTACGAAAGTATTCGC ((((((....)))..))) | -25.5 kcal/mol | 40.7 °C
43 | GCGGTCATCCGC ((((....)))) | -26.7 kcal/mol | 59.3 °C
44 | GATCACGTAGGTGATC ((((((....)))))) | -39 kcal/mol | 63.9 °C
45 | GCCATCCGAAAGGAGGGC (((.(((....))).))) | -44 kcal/mol | 67.2 °C
46 | GCTTGATCGAAAGATAGC (((..(((....)))))) | -17.7 kcal/mol | 29.4 °C

Row | Sequence | folding enthalpy [1] | Tm [2]
47 | GTCGACGAAAGTCAGAC ((((((....))).))) | -35.2 kcal/mol | 52.3 °C
48 | GTCCAGCGAAAGCTAGAC (((.(((....))).))) | -22.1 kcal/mol | 46.4 °C
49 | GTAGGGCCGAAAGGCTAC (((..(((....)))))) | -9.3 kcal/mol | 35 °C
50 | GCAGTTGCGAAAGCATGC (((..(((....)))))) | -16.8 kcal/mol | 42 °C
51 | GTAGCCGGAAACAGCTAC (((((.(....).))))) | -22.2 kcal/mol | 43.4 °C
52 | GCGAATCCGAAAGGACGC (((..(((....)))))) | -26.1 kcal/mol | 48.7 °C
53 | GCATAGCGAAAGCGAAGC ((.(.((....)).).)) | -22.6 kcal/mol | 58.1 °C
54 | GCCTCCGGAAACGGAGAC (.(((((....))))).) | -15.8 kcal/mol | 47 °C
55 | GACCGCCGAAAGGCCGTC (((.(((....))).))) | -18.8 kcal/mol | 50.7 °C
56 | GGTCTCCCGAAAGGGACC (((..(((....)))))) | -12.4 kcal/mol | 41.2 °C
57 | GTTGTTGGAAACAATAAC (((.(((....))).))) | -20.3 kcal/mol | 39.6 °C
58 | GTGGTTGAAAAACCAC ((((((....)))))) | -37.8 kcal/mol | 59.7 °C
59 | GTGACCGGAAACGGTTGC (..((((....))))..) | -17.9 kcal/mol | 47.6 °C
60 | GATCTACACGTAGATC ((((((....)))))) | -35.6 kcal/mol | 50.5 °C
61 | GATCAGGAGCTGATC ((((((...)))))) | -32.3 kcal/mol | 46.5 °C
62 | GAACGCCGAAAGGCCTTC (((.(((....))).))) | -13.1 kcal/mol | 34.5 °C
63 | GATCCCCCCGGGGATC ((((((....)))))) | -39.7 kcal/mol | 65.9 °C
64 | GGATCCCCGAAAGGGTCC (((..(((....)))))) | -19.8 kcal/mol | 45.3 °C
65 | GCGTGGGTACGC ((((....)))) | -23.9 kcal/mol | 53.9 °C
66 | GCTGTTGGAAACAACAAC (.(((((....))))).) | -15.9 kcal/mol | 35.2 °C
67 | GGGATAGAAATATCCC ((((((....)))))) | -30.3 kcal/mol | 51.1 °C
68 | GCAGCGCGAAAGCGTGC (((.(((....)))))) | -14 kcal/mol | 62.2 °C
69 | GAGCAGCGAAAGCTCCTC (((.(((....))).))) | -15.2 kcal/mol | 37.5 °C

Row | Sequence | folding enthalpy [1] | Tm [2]
70 | GGTTTCGCGAAAGCGACC (((..(((....)))))) | -8.08 kcal/mol | 32.1 °C
71 | GAACACGAAAGTGCTTC ((((((....))).))) | -20.2 kcal/mol | 41.9 °C
72 | GTGACCGAAAGGTAGCAC ((((((....)))..))) | -16.9 kcal/mol | 36.1 °C
73 | CGGCACGGAAACGTCCCG (((.(((....))).))) | -26 kcal/mol | 42 °C
74 | GCAGTTCGAAAGAAATGC (((.(((....))).))) | -36.8 kcal/mol | 54.2 °C
75 | GTCTTGAAAAAGAC (((((....))))) | -21.7 kcal/mol | 44.1 °C
76 | GTACTGGAAACAGTAC ((((((....)))))) | -36 kcal/mol | 54.7 °C
77 | GATCGTCATACGATC ((((((...)))))) | -33.8 kcal/mol | 57.5 °C
78 | GATCACAATTGTGATC ((((((....)))))) | -41.6 kcal/mol | 56.1 °C
79 | GATCTGCAATCAGATC ((((((....)))))) | -36.7 kcal/mol | 47.2 °C
80 | GGAAGCGAAAGCTGGTCC ((((((....)))..))) | -11.6 kcal/mol | 36 °C
81 | GCGAGCGGAAACGTTCGC ((((.((....)).)))) | -41.2 kcal/mol | 63.4 °C
82 | GTCGGTGGAAACGCTGAC (((.(.(....).).))) | -20 kcal/mol | 42.6 °C
83 | GCCGTCGCGAAAGCGGGC (((..(((....)))))) | -17.9 kcal/mol | 54.5 °C
84 | GCTTTCCGAAAGGATAGC (((.(((....))).))) | -35.9 kcal/mol | 51.5 °C
85 | GGTGTCGAAAGACTGACC ((((((....)))..))) | -18.4 kcal/mol | 40.5 °C
86 | GGGCCCGGAAACGGGCTC (.(((((....))))).) | -12.2 kcal/mol | 68 °C
87 | GATCCATGCTTGGATC ((((((....)))))) | -43.6 kcal/mol | 55.1 °C
88 | GGTGCCGGAAACAGCACC (((((.(....).))))) | -46.2 kcal/mol | 53.5 °C
89 | GCCTGGCGAAAGCGATGC ((.(.((....)).).)) | -6.61 kcal/mol | 37 °C
90 | GCACACGAAAGTGGATGC ((((((....)))..))) | -17.9 kcal/mol | 45.6 °C
91 | GACCGAGGAAACCCGGTC (((((.(....).))))) | -36.4 kcal/mol | 53.2 °C
92 | GCCCAGCGAAAGCGGTGC ((.(.((....)).).)) | -15.8 kcal/mol | 53.1 °C
